# TAAR1 agonist – human TAAR1 agonists, primary screen, Fluo-8 calcium fluorescence, CHO RD-HGA16 cells; Trace amine-associated receptor 1 (Homo sapiens), Q96RJ0; vehicle wells 0%, saturating PEA agonist 100%; activation, % at 3 µM; 0.99% of 360,000 active;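 active = activation above the mean activation of all test compounds in the run plus 3 SD, cut at about 38% in these data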
# Target sequence (Q96RJ0 whole entry, looked up): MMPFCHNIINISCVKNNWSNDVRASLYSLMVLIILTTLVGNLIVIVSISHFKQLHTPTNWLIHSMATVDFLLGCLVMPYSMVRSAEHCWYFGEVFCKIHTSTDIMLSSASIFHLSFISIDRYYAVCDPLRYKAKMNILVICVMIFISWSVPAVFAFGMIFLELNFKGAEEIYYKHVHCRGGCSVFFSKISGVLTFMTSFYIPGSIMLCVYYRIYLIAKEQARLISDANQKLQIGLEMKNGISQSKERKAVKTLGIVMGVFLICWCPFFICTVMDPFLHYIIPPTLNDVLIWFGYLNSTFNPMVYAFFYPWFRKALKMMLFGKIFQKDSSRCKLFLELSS
#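 Repeats: no replicates (n 1) | Material: CHO-derived RD-HGA16 cells with stable Gα16 and human TAAR1 | Technique: Kinetic Fluo-8 calcium fluorescence | Schedule: 17-24 h seeding, 75 min 37 °C dye, 30 min RT | Evaluation: % activation from peak over basal fluorescence ratio, DMSO-to-PEA scaled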
# V1aR counter – agonists of human V1a receptor, primary screen, counter-screen for OXTR agonist project, fluorescence, CHO-V1R cells; Fluo-8 calcium fluorescence, agonist mode; 0% DMSO, 100% 3 nM vasopressin; 0.25% of 320,000 active; Vasopressin V1a receptor (Homo sapiens), P37288; activation, % at 3 µM;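 active = activation above the mean activation of all tested compounds plus 3 SD, per screening run, cut at about 20% in these data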;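 note: signal is peak over basal fluorescence ratio across a 100 second FLIPR read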
# Target sequence (P37288 whole entry, looked up): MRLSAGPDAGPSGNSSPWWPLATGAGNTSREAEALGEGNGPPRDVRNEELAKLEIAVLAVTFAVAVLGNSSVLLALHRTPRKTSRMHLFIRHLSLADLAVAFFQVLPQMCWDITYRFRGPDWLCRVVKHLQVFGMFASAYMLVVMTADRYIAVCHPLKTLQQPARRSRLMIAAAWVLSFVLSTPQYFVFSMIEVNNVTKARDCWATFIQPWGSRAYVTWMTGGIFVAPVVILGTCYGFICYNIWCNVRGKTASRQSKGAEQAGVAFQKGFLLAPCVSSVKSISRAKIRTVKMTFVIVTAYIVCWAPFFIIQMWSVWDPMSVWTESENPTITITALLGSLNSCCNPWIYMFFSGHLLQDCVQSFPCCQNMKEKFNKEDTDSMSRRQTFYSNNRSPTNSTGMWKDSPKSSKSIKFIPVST
# OXTR agonist – human OXTR agonists, primary screen, fluorescence, CHO-OTR cells, Fluo-8 calcium; activation, % at 3 µM; 0.32% of 320,000 active; Oxytocin receptor (Homo sapiens), P30559; Fluo-8 calcium fluorescence; normalized: DMSO 0%, oxytocin 100%; AID 2435, 2010;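 active = activation above the mean of all tested compounds plus 3 SD, cutoff set per screening run, cut at about 20% in these data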;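 note: peak over basal fluorescence ratio from a 100 s FLIPR kinetic read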
# TAAR1 antagonist – human TAAR1 antagonists, primary screen, Fluo-8 calcium fluorescence, CHO RD-HGA16 cells; Trace amine-associated receptor 1 (Homo sapiens), Q96RJ0; antagonist; inhibition, % at 3 µM; 1.5% of 360,000 active;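 active = inhibition above a per-plate cutoff, the mean inhibition of test compounds on that plate plus 3 SD, cut at about 49% in these data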;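 note: 0% = DMSO plus EC80 beta-PEA response and 100% = DMSO alone without agonist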
#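 Test system: hTAAR1-expressing CHO RD-HGA16 cells, Gα16-coupled; Probe or stimulus: EC80 β-phenethylamine stimulus; Compound dosing: single nominal final test compound concentration of 3 µM; Timing: 140 s kinetic read after compound, 140 s after agonist; Signal: Fluo-8 calcium-sensitive fluorescence; Measure: % inhibition of agonist calcium response; Controls: DMSO and EC80 PEA controls.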
# OXTR potentiator – human OXTR potentiators, primary screen, fluorescence, CHO-OTR cells, Fluo-8 calcium; Oxytocin receptor (Homo sapiens), P30559; Fluo-8 calcium fluorescence, potentiator mode; 0% = oxytocin EC15, 100% = EC100; activation, % at 3 µM; 0.061% of 320,000 active; AID 2445, 2010;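 active = activation above that plate's cutoff, the mean activation of tested compounds plus 3 SD, cut at about 6.6% in these data, passing the limit was not always enough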;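 note: 100% uses oxytocin at 75 nM as the full agonist control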
#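 Replication – single well per compound, singlicate · Assay system – CHO cell line stably expressing human OTR · Timing – 6 min pre-incubation, 100 s read · Measure – normalized max/min fluorescence ratio, % activation · Doses – 3.0 µM, one dose · Detection – Fluo-8 calcium dye fluorescence · Probe or stimulus – oxytocin near EC15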
# TAAR1 ag confirm – human TAAR1 agonists, retest of hits, confirmation, Fluo-8 calcium fluorescence, CHO RD-HGA16 cells; shares compounds with TAAR1 agonist; scaled: DMSO 0%, maximal phenethylamine 100%; activation, % at 3 µM; 82% of 2,400 active; AID 651783, 2012;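 active = activation above a cutoff set at the run's mean compound activation plus 3 SD, cut at about 39% in these data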
# Ga16 nonsel ag – nonselective calcium mobilization agonists, CHO-Ga16 cells, counter-screen for hTAAR1 agonist project, cell-based, fluorescence, CHO-Ga16 parental line. Fluo-8 calcium fluorescence; normalized to maximal ATP response, DMSO zero. activation, % at 3 µM. shares compounds with TAAR1 agonist. AID 651787, 2012. 50% of 2,400 active;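 active = activation above the run cutoff, the mean activation over all tested wells plus 3 SD, cut at about 12% in these data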;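 note: 0% = DMSO wells and 100% = maximal ATP response on the peak over basal ratio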
# TAAR1 desens – TAAR1 desensitization by agonist hits, confirmation, counter-screen for TAAR1 agonist project, cell-based, fluorescence, tachyphylaxis. shares compounds with TAAR1 agonist. CHO RD-HGA16 hTAAR1, Fluo-8 calcium, beta-PEA response inhibition. inhibition, % at 3 µM. 46% of 2,400 active. AID 651951, 2012;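 active = inhibition above the run cutoff, the mean inhibition of all test compounds plus 3 SD, cut at about 49% in these data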;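 note: beta-PEA stimulus applied at its EC80; loss of beta-PEA calcium signal after compound pretreatment read as receptor desensitization; 0% = DMSO with beta-PEA at EC80 and 100% = DMSO alone without agonist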
# Ga16 antag count – inhibition of ATP-evoked calcium response in CHO-Ga16 cells, counter-screen for TAAR1 agonist project, cell-based, fluorescence; shares compounds with TAAR1 agonist; CHO-Ga16 ATP-induced calcium, Fluo-8 fluorescence; inhibition, % at 3 µM; 39% of 2,400 active;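 active = inhibition above the plate's mean compound inhibition plus 3 SD, computed per plate, cut at about 22% in these data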;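 note: 0% = EC80 ATP with DMSO and 100% = DMSO wells without ATP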
# Starred values were filed as active, the others as inactive; / = no result shown. Only some compounds are listed: those with a hit (about 2.3% of all), similar ones and a draw of the others.
SMILES,TAAR1 agonist,V1aR counter,OXTR agonist,TAAR1 antagonist,OXTR potentiator,TAAR1 ag confirm,Ga16 nonsel ag,TAAR1 desens,Ga16 antag count
O=c1[nH]c2ccc(S(=O)(=O)N3CCCCC3)cc2s1,0,1,0,1,-3,/,/,/,/
CC(C)(C)C1=NN(c2ccc([N+](=O)[O-])cc2)C(c2ccccc2)C1 (centres undefined),62*,0,0,34,-3,0,0,6,9
CCOc1ccc(NC(=O)Cn2sc3nc(C)cc(C)c3c2=O)cc1,/,5,4,/,-10,/,/,/,/
Cc1ccc(S(=O)(=O)Nc2cccc(-c3ccc(N4CCCCCC4)nn3)c2)cc1,-1,1,-1,-16,-3,/,/,/,/
CC(=O)N1CCOc2ccc(S(=O)(=O)NCCc3ccccc3)cc21,56*,4,4,-11,-11,64*,5,13,12
COc1ccccc1CNc1nc(NCc2cccc(OC)c2OC)c2sccc2n1,5,/,/,44,/,/,/,/,/
Cc1ccc(C)c(N/C(N)=N/c2nc(C)cc(C)n2)c1,116*,26*,21*,98*,-18,105*,67*,99*,76*
COc1ccc(CCN(C)C(=O)c2cc(-c3ccccc3)nc3ccccc23)cc1OC,3,/,/,13,/,/,/,/,/
C[C@H]1[C@@H](c2ccccc2)Oc2ccc(Cl)cc2S(=O)(=O)N1Cc1ccc(F)cc1F,2,/,/,-27,/,/,/,/,/
O=c1[nH]ncc(N/N=C\c2ccncc2)c1Cl,16,1,0,-8,-9,/,/,/,/
CC(O)[C@H]1CC[C@H]2[C@@H]3CC[C@H]4C[C@H](O)CC[C@]4(C)[C@H]3[C@H](O)C[C@]12C (some centres undefined),14,4,9,1,-13,/,/,/,/
COc1ccc(/C=C/C(=O)c2ccc([N+](=O)[O-])o2)cc1OC,59*,0,2,42,10,47*,17*,49*,31*
Cn1nc(C(=O)Nc2sc3c(c2C#N)CCCC3)ccc1=O,6,0,1,-6,-4,/,/,/,/
O=C(/C=C/c1cccs1)Nc1ccc([N+](=O)[O-])cc1,4,3,1,25,-13,/,/,/,/
Cc1cc(C)cc(Nc2cc(=O)n(C3CCCCC3)c(=O)[nH]2)c1,10,11,9,22,-14,/,/,/,/
COc1ccc(NC(=O)Nc2nnc(CC(=O)NCc3ccccc3)s2)cc1,44*,1,-1,22,-17,54*,5,32,14
O=C(NC1CCCC1)C(c1ccncc1)N(C(=O)c1csnn1)c1cccc(F)c1 (centres undefined),-1,-1,0,-4,-9,/,/,/,/
COCCn1c(N)c(N(Cc2ccccc2)C(=O)c2cc3ccccc3o2)c(=O)[nH]c1=O,1,0,0,-15,0,/,/,/,/
CN1CCN(C(c2ccc(C(F)(F)F)cc2)c2cc(Cl)c3cccnc3c2O)CC1 (centres undefined),119*,1,-1,5,-4,129*,106*,81*,44*
Cc1c(NC(=O)COC(=O)c2cc(-c3ccc(-c4ccccc4)cc3)nc3ccccc23)c(=O)n(-c2ccccc2)n1C,1,0,0,19,3,/,/,/,/
COc1cccc(NC(=O)CCc2nc(-c3ccccc3F)no2)c1,7,3,3,5,4,/,/,/,/
Cc1ccc(OCC(=O)Nc2ccc(NC(=O)c3ccccc3)c(C)c2)cc1,44*,/,/,44,/,52*,21*,63*,19
O=C(N[C@H](Cc1ccccc1)C(=O)N1CCN(Cc2ccccn2)CC1)[C@H]1O[C@@H](n2ccc(=O)[nH]c2=O)[C@H](O)[C@@H]1O,1,/,/,-6,/,/,/,/,/
O=C1NC(CCc2ccccc2)C(=O)N1CCOc1cccc(Br)c1 (centres undefined),59*,0,-1,-14,-11,8,3,2,17
CCCCCCCN(c1ccccc1)C1C[C@H]2CCCC(=O)N3CC[C@@H](C1)[C@@H]23 (some centres undefined),16,/,/,-16,/,/,/,/,/
SMILES,TAAR1 agonist,V1aR counter,OXTR agonist,TAAR1 antagonist,OXTR potentiator,TAAR1 ag confirm,Ga16 nonsel ag,TAAR1 desens,Ga16 antag count
COC(=O)c1c(-c2ccc(Br)cc2)csc1NC(=O)Cc1ccc(OC)c(OC)c1,8,1,0,42,-9,/,/,/,/
c1ccc(CC2CCCNC2)cc1 (centres undefined),44*,0,0,18,-18,61*,0,33,7
Cc1cc(Nc2ccc(Cl)cc2)nc(NCc2ccccc2)n1,55*,11,8,-8,-9,81*,35*,53*,29*
CN1CCN(c2ccc(NC(=O)c3ccc([N+](=O)[O-])o3)cc2Cl)CC1,45*,0,2,4,0,55*,1,28,12
COc1cc(C(C)=O)ccc1OCC(O)CNCC(O)c1ccccc1 (centres undefined),91*,1,2,36,-18,98*,3,74*,0
CCOc1ccc(NC(=O)Cc2ccc(S(=O)(=O)N3CCCCC3)cc2)cc1OCC,-2,1,0,8,-8,/,/,/,/
COc1ccc(C)cc1S(=O)(=O)NCC(c1ccco1)N1CCc2ccccc2C1 (centres undefined),42*,-2,-2,-15,-10,62*,1,19,10
CCN1C(=O)c2cccc3c(S(=O)(=O)N(C)C)ccc1c23,1,/,/,-12,/,/,/,/,/
CCCCCCCC[n+]1cccc(C(=O)N(CC)CC)c1,7,1,0,10,-2,/,/,/,/
C=CC[C@@H](CC(=O)N(CCO)Cc1ccccc1)C(=O)N[C@H](COC(=O)[C@@H](CC=C)CC(=O)OC(C)(C)C)Cc1ccccc1,5,-1,0,47,-10,/,/,/,/

# Source: PubChem BioAssay (The Scripps Research Institute Molecular Screening Center)
